In brackets after ≈: the same amount, converted by molar mass.
Key:
[1] = Ratio of drug level whole brain to plasma in abcb1a-deficient mouse at 1 mg/kg, po after 50 mins
[2] = Aqueous solubility of the compound at pH 7.4; assay type: physicochemical; conditions: buffer
Method in brief: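 About 5 mg solid was shaken overnight in 1 mL of 25 mM phosphate buffer, pH 7.4, after 3 min sonication; more solid was added if it all dissolved. The suspension was filtered through 0.22 μm PVDF and the solution measured by HPLC against a standard curve.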

Hepatocyte = test: Intrinsic clearance in human hepatocytes at 0.2 uM after 60 mins; assay type: ADME, cell-based, Liver; conditions: 1 h
Method in brief: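 Pooled cryopreserved hepatocytes: human (three donors), male Sprague-Dawley rat (two donors), male beagle dog (two donors). Cells at 10^6/mL in DMEM with 5 mM HEPES, 37 C, 15 min preincubation; compound at 0.2 μM. Samples at 0-60 min, depletion by LC-MS/MS. t1/2 scaled to CLint with 120 (human, rat) or 240 (dog) million cells/g liver. n = 1.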

[3] = Apparent permeability from apical to basolateral side in human Caco2 cells at 1 uM after 21 to 28 days; assay type: ADME, cell-based; conditions: caco-2
Method in brief: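 Caco-2 cells grown 21-28 days on permeable filters. A 2 mM DMSO stock was diluted into Hanks-HEPES pH 7.4. Dosing solution went into the apical (A-B) or basolateral (B-A) chamber, and the opposite chamber was sampled over 240 min with buffer replacement. Efflux ratio = Papp,B-A/Papp,A-B. Mean ± SD, n = 3.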

Cytochrome P450 2C9 = Cytochrome P450 2C9 (Homo sapiens, UniProt P11712); test: Inhibition of recombinant CYP2C9 after 45 mins; assay type: ADME
Sequence of Cytochrome P450 2C9 (P11712 whole entry): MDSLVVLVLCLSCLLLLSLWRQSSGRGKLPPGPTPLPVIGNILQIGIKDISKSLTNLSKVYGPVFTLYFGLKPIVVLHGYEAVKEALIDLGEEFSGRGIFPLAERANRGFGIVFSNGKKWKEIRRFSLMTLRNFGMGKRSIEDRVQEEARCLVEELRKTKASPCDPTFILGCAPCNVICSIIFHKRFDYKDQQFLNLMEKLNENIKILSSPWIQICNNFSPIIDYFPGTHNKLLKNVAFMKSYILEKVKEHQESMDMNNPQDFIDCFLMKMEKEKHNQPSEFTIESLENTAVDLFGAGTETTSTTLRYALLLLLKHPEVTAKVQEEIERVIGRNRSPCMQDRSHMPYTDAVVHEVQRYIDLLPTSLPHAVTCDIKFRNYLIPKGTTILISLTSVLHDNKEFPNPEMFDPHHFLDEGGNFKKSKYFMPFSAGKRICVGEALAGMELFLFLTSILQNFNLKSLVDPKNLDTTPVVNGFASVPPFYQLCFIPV

Mus musculus = test: Reversal of haloperidol-induced hypolocomotion in po dosed NMRI mouse administered 30 mins before haloperidol challenge measured for 20 mins; assay type: functional
Method in brief: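 Male NMRI mice (n = 8/group) were given compound po in 25% cremophor/saline, then haloperidol 0.63 mg/kg sc 30 min later. After 15 min they went into photocell activity boxes, and locomotion was recorded for 20 min. ED50 by sigmoidal fit with top 100 and bottom 0.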

Adenosine receptor A1 = target: T1, Adenosine receptor A1 (Homo sapiens, UniProt P30542); test: Displacement of [3H]-DPCPX from human adenosine A1 receptor expressed in CHO cells after 30 mins by scintillation counting; assay type: cell-based
T1 sequence (P30542 whole entry): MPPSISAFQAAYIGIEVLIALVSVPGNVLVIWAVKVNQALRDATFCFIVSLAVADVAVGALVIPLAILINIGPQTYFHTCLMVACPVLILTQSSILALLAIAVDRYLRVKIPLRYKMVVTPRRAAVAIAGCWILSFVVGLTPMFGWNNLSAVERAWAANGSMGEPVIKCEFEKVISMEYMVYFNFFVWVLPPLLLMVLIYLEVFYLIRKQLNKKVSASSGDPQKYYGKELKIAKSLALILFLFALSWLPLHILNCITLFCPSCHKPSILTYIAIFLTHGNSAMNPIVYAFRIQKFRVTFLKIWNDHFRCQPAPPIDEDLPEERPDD
Method in brief: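 CHO-hA1 membranes at 10.8 μg protein/well, pretreated with adenosine deaminase (2 U/mL, 30 min, 37 C), were incubated with 1 nM [3H]-DPCPX in 50 mM Tris/HCl pH 7.4 for 30 min at 25 C across 10 compound concentrations. Filtration on PEI-soaked GF/B, scintillation counting. Nonspecific binding by CGS15943. Ki by Cheng-Prusoff. Means of ≥2 determinations.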

[4] = Protein binding in rat serum at 1 uM after 60 mins by LC/MS-MS; assay type: ADME, cell-free; conditions: read-out: PPB (converted)
Adenosine receptor A2b = target: T2, Adenosine receptor A2b (Homo sapiens, UniProt P29275); test: Displacement of [3H]-MRS1754 from human recombinant adenosine A2B receptor expressed in HEK293 cells after 120 mins
T2 sequence (P29275 whole entry): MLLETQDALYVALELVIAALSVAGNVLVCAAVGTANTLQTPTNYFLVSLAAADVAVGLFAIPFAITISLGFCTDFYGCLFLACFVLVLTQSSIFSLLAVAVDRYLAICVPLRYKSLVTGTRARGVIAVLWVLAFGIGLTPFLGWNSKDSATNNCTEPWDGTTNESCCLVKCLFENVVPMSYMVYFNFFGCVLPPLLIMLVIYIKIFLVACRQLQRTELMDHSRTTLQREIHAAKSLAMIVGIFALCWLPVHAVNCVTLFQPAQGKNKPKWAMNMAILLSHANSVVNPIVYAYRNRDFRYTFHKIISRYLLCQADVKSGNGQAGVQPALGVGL

Adenosine receptor A2a = Adenosine receptor A2a (Homo sapiens, UniProt P29274); test: Displacement of [3H]-ZM241385 from human adenosine A2A receptor expressed in high five cells after 30 mins by scintillation counting
Sequence of Adenosine receptor A2a (P29274 whole entry): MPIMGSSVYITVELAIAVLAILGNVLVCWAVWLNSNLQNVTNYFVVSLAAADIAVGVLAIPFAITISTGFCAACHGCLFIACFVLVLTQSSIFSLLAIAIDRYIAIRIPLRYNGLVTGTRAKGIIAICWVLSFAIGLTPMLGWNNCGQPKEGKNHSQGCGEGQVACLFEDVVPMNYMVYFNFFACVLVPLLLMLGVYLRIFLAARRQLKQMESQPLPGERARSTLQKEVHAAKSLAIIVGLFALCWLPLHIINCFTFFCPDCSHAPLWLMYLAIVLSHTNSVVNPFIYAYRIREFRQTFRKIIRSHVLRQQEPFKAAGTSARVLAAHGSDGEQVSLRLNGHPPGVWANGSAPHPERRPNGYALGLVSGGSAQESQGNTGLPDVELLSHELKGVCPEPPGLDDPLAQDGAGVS

[5] = target: T3, Adenosine receptor A3 (Homo sapiens) (UniProt P0DMS8); test: Displacement of [3H]-AB-MECA from human recombinant adenosine A3 receptor expressed in CHO-K1 cells at 10 uM after 60 mins; assay type: cell-based
T3 sequence (whole entry): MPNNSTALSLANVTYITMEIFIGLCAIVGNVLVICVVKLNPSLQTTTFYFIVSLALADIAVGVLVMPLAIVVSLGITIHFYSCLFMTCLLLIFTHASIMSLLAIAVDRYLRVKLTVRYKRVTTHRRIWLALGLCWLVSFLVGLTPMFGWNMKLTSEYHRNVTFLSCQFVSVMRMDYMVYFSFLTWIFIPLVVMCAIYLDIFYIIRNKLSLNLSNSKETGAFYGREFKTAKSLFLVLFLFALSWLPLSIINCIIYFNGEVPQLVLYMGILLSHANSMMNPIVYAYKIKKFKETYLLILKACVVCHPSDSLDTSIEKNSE

Cytochrome P450 1A2 = target: T4, Cytochrome P450 1A2 (Homo sapiens, UniProt P05177); test: Inhibition of recombinant CYP1A2 after 28 mins; assay type: ADME
T4 sequence (P05177 whole entry): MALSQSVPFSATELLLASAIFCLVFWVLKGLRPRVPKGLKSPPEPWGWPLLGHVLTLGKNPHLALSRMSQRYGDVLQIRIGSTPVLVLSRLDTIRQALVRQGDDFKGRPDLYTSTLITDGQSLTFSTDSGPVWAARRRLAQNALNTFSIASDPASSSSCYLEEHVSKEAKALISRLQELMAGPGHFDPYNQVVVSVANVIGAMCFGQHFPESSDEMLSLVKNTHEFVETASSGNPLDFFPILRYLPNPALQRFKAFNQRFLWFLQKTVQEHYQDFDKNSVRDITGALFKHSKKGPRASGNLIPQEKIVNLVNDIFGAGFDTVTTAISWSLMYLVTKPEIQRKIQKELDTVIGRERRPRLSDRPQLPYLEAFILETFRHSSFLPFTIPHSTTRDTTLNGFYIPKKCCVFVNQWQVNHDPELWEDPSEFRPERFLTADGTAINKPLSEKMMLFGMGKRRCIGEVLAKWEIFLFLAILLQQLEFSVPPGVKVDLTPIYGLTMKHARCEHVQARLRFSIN
Method in brief: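 Recombinant CYP supersomes incubated in phosphate buffer with eight compound concentrations (40-0.02 μM) and fluorogenic substrates. CYP1A2: 7-ethoxy-3-cyanocoumarin 10 μM, 28 min. CYP2C19: same substrate 50 μM, 45 min. CYP2D6: AMMC 3 μM, 45 min. CYP3A4: resorufin benzyl ether 100 μM, 30 min. Fluorescent metabolite read; IC50 relative to uninhibited controls.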

CC(C)(C)CC(=O)Nc1c(F)cc(C(=O)Nc2nccs2)cc1F
Kp at 50 min [1]: 0.8
solubility [2]: 1 µg/mL (≈ 2.83 µM)
CL (Hepatocyte): 600 mL/min
Papp A→B at 1 µM [3]: 88 ×10⁻⁶ cm/s
IC50 (Cytochrome P450 2C9): > 40 µM
Activity (Mus musculus): Dose-dependent effect
ED50 (Mus musculus): 0.5 mg/kg
Ki (Adenosine receptor A1): 410 nM
fraction unbound at 1 h, 1 µM [4]: 0.03
Ki (Adenosine receptor A2b): 260 nM
Ki (Adenosine receptor A2a): 5.9 nM
inhibition [5]: 36%
IC50 (Cytochrome P450 1A2): > 40 µM
